Blank lines part the entries; values can stand above or below the compound they belong to. Active and inactive are the calls of the source. No cut-off for these calls is given here.
Assays:
Gerbillinae [1] = experiment: Gerbil colon stimulation relative to PGE1 (100); Ranges from (0.1-0.3); assay type: functional
In short: (§1)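 Isolated ascending colon from male gerbils (Meriones unguiculatus) mounted in de Jalon's solution (NaCl 154 mM, KCl 0.54 mM, CaCl2 0.27 mM, NaHCO3 1.78 mM, glucose 5.55 mM); isotonic contractions recorded with linear transducers in 5-mL baths.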

Rattus norvegicus [2] = organism: Rattus norvegicus; experiment: Blood pressure potency in rat relative to PGE1 (100); IA means inactive; assay type: functional, organism-based
In short: (§2)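 Mature female albino rats, pentobarbital anesthesia (30 mg/kg ip, supplemented as needed), pretreated with atropine sulfate (0.08 mg sc) and pentolinium tartrate (2 mg iv). Test solutions or emulsions injected via femoral vein; carotid arterial pressure recorded by transducer. Change in mmHg (rise or fall) compared with standards: PGE1 for depressor, PGF2α for pressor responses.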

Rattus norvegicus [3] = organism: Rattus norvegicus; experiment: Blood pressure potency in rat relative to […]; T denotes toxic; assay type: organism-based; in short: as §2
Gerbillinae [4] = experiment: Gerbil colon stimulation relative to PGE1 (100); assay type: functional; in short: as §1
Rattus norvegicus [5] = organism: Rattus norvegicus; experiment: Blood pressure potency in rat relative to PGF2-alpha (100). Range is between (0.3-1); assay type: functional; in short: as §2
Rattus norvegicus [6] = organism: Rattus norvegicus; experiment: Blood pressure potency in rat relative to PGE1 (100); assay type: functional; in short: as §2
[7] = Plasma hydrolysis of percent cross reaction of substrate with PGF2-alpha antisera; assay type: ADME, cell-free
In short: (§3)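 Substrates incubated with saline (control), hog liver esterase, or rat, monkey or human blood plasma for 2 h or 20 h; released PGF2α quantified by radioimmunoassay as cross-reactivity with PGF2α antisera. PGF2α itself served as assay positive control. Substrate cross-reaction with the antisera determined separately.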

Gerbillinae [8] = experiment: Gerbil colon stimulation relative to PGE1 (100); Range is between (0.1-0.3); assay type: functional; in short: as §1
Sus scrofa [9] = organism: Sus scrofa; experiment: Plasma hydrolysis following 2 h incubation with hog liver esterase; assay type: functional; in short: as §3
Sus scrofa [10] = organism: Sus scrofa; experiment: Plasma hydrolysis following 20 hr incubation with hog liver esterase; assay type: functional; in short: as §3
Homo sapiens [11] = organism: Homo sapiens; experiment: Plasma hydrolysis following 2 hr incubation with human plasma; assay type: functional; in short: as §3
Homo sapiens [12] = organism: Homo sapiens; experiment: Plasma hydrolysis following 20 hr incubation with human plasma; assay type: functional; in short: as §3
Monkey [13] = experiment: Plasma hydrolysis following 20 hr incubation with monkey plasma; assay type: functional, Cercopithecidae; in short: as §3
Monkey [14] = experiment: Plasma hydrolysis following 2 hr incubation with monkey plasma; assay type: functional, Cercopithecidae; in short: as §3
Rattus norvegicus [15] = organism: Rattus norvegicus; experiment: Plasma hydrolysis following 2 hr incubation with rat plasma; assay type: functional; in short: as §3
Rattus norvegicus [16] = organism: Rattus norvegicus; experiment: Plasma hydrolysis following 20 hr incubation with rat plasma; assay type: functional; in short: as §3
Rattus norvegicus [17] = experiment: In vivo urinary excretion of PGF2-alpha metabolite in rats, when administered sc (1 mg/rat) urinary excretion on day 1 Range is between (31.9-155).; assay type: functional, Urine
Rattus norvegicus [18] = experiment: In vivo urinary excretion of PGF2-alpha metabolite in rats, when administered sc (1 mg/rat) urinary excretion on day 2 Range is between (2.2-5.6).; assay type: functional, Urine
Gerbillinae [19] = experiment: Gerbil colon stimulation relative to PGE1 (100); Range from (0.1-0.3); assay type: functional; in short: as §1
Gerbillinae [20] = experiment: Gerbil colon stimulation relative to PGE1 (100); Range is between (0.3-1); assay type: functional; in short: as §1
Rattus norvegicus [21] = organism: Rattus norvegicus; experiment: Blood pressure potency in rat relative to PGE1 (100). Range is between (10-32); assay type: functional; in short: as §2
Rattus norvegicus [22] = organism: Rattus norvegicus; experiment: Blood pressure potency in rat relative to PGE1 (100); compound is biphasic and weak.; assay type: functional, organism-based; in short: as §2
Gerbillinae [23] = experiment: Gerbil colon stimulation relative to PGE1 (100); Range from (0.3-1); assay type: functional; in short: as §1
Rattus norvegicus [24] = experiment: in vivo urinary excretion of PGF2-alpha metabolite in rats, when administered sc (1 mg/rat) urinary excretion on day 2. Range is between (1.2-2.0); assay type: functional, Urine
Rattus norvegicus [25] = organism: Rattus norvegicus; experiment: Blood pressure potency in rat relative to PGF2-alpha (100); value ranges from (0.3-1); assay type: functional; in short: as §2
Rattus norvegicus [26] = experiment: in vivo Urinary excretion of PGF2-alpha metabolite in rats, when administered sc (1 mg/rat) urinary excretion on day. c1(27.2-31.1); assay type: functional, Urine
Gerbillinae [27] = experiment: Gerbil colon stimulation relative to PGE1 (100); Range is between (1-3); assay type: functional; in short: as §1
Rattus norvegicus [28] = organism: Rattus norvegicus; experiment: Blood pressure potency in rat relative to PGF2-alpha (100). Range is between(3-10).

SMILES: O=C1CCC/C=C\C[C@@H]2C(/C=C\[C@@H](COc3ccccc3)O1)[C@H](O)C[C@@H]2O (stereo partly drawn)
- Relative potency (Gerbillinae [1]): 0.1
- Relative potency (Rattus norvegicus [2]): inactive
- Relative potency (Rattus norvegicus [3]): Toxic

SMILES: CCCCC[C@](C)(O)/C=C/C1[C@@H]2C[C@@H](O)[C@H]1C/C=C\CCCC(=O)O2 (stereo partly drawn)
- Relative potency (Gerbillinae [4]): <0.1
- Relative potency (Rattus norvegicus [5]): 0.3

SMILES: CCCCC[C@@H]1/C=C\C2[C@H](O)CC(=O)[C@@H]2CCCCCCC(=O)O1 (stereo partly drawn)
- Relative potency (Gerbillinae [4]): <0.1
- Relative potency (Rattus norvegicus [6]): <0.1

- Cross reaction [7]: 0.9%
SMILES: CCCCC[C@@H]1/C=C\C2[C@H](O)C[C@H](O)[C@@H]2C/C=C\CCCC(=O)O1 (stereo partly drawn)
- Relative potency (Gerbillinae [8]): 0.1
- Hydrolysis (Sus scrofa [9]): 55.3%
- Hydrolysis (Sus scrofa [10]): 75.6%
- Hydrolysis (Homo sapiens [11]): 55.6%
- Hydrolysis (Homo sapiens [12]): 57.9%
- Hydrolysis (Monkey [13]): 41.7%
- Hydrolysis (Monkey [14]): 8.4%
- Hydrolysis (Rattus norvegicus [15]): 51.4%
- Hydrolysis (Rattus norvegicus [16]): 58.7%
- Relative potency (Rattus norvegicus [6]): <0.1
- Urinary excretion (Rattus norvegicus [17]): 77.1 µg
- Urinary excretion (Rattus norvegicus [18]): 3.9 µg

SMILES: CCCCC[C@@H]1/C=C\C2CCC(=O)[C@@H]2C/C=C\CCCC(=O)O1 (stereo partly drawn)
- Relative potency (Gerbillinae [19]): 0.1
- Relative potency (Rattus norvegicus [6]): <0.1

SMILES: CCCCC[C@H](O)/C=C/C1C(=O)C[C@@H]2OC(=O)CCC/C=C\C[C@H]12 (stereo partly drawn)
- Relative potency (Gerbillinae [20]): 0.3
- Relative potency (Rattus norvegicus [21]): 10

SMILES: O=C1CCC/C=C\C[C@H]2C(=O)C[C@@H](O)C2/C=C\[C@@H](CCc2ccccc2)O1 (stereo partly drawn)
- Relative potency (Gerbillinae [20]): 0.3
- Relative potency (Rattus norvegicus [22]): Weak

SMILES: CCCCC[C@@H]1/C=C\C2[C@H](O)C[C@H](O)[C@@H]2CCCCCCC(=O)O1 (stereo partly drawn)
- Relative potency (Gerbillinae [4]): <0.1
- Relative potency (Rattus norvegicus [6]): <0.1

- Cross reaction [7]: 0.09%
SMILES: CCCCC[C@H](O)/C=C/C1[C@@H]2C[C@@H](O)[C@H]1C/C=C\CCCC(=O)O2 (stereo partly drawn)
- Relative potency (Gerbillinae [23]): 0.3
- Hydrolysis (Sus scrofa [9]): 28.3%
- Hydrolysis (Sus scrofa [10]): 100%
- Hydrolysis (Homo sapiens [11]): 0.2%
- Hydrolysis (Homo sapiens [12]): 0.6%
- Hydrolysis (Monkey [13]): 15.5%
- Hydrolysis (Monkey [14]): 2.4%
- Hydrolysis (Rattus norvegicus [15]): 43%
- Hydrolysis (Rattus norvegicus [16]): 80.6%
- Urinary excretion (Rattus norvegicus [24]): 1.6 µg
- Relative potency (Rattus norvegicus [25]): 0.3
- Urinary excretion (Rattus norvegicus [26]): 27.2 µg

SMILES: CCCCC[C@](C)(O)/C=C/C1[C@H](O)C[C@@H]2OC(=O)CCC/C=C\C[C@H]12 (stereo partly drawn)
- Relative potency (Gerbillinae [27]): 1
- Relative potency (Rattus norvegicus [28]): 3
